Tests used:
[1] = Inhibition of HIV1 gp120 binding to 17b antibody by SPR competition binding assay; set-up: species or system Human immunodeficiency virus 1
[2] = Inhibition of HIV1 gp120 binding to CD4 by SPR competition binding assay; set-up: species or system Human immunodeficiency virus 1
[3] = Stability assessed as chymotrypsin (unknown origin)-mediated compound degradation incubated for 40 hrs at 37 degC by HPLC and ESI-MS method; format: ADME; settings: human
Method in brief: (§1)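 Each peptide was incubated on its own with a single protease (trypsin or chymotrypsin) at 37 °C. Digestion was tracked by HPLC and ESI-MS for remaining intact peptide. For chymotrypsin, samples were taken after 30 min, and the cyclic peptide was also checked after 20 h and 40 h.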

[4] = Stability assessed as trypsin (unknown origin)-mediated compound degradation incubated for 5 hrs at 37 degC by HPLC and ESI-MS method; format: ADME; settings: human; method in brief: as §1
[5] = Stability assessed as chymotrypsin (unknown origin)-mediated compound degradation incubated for 30 mins at 37 degC by HPLC and ESI-MS method; format: ADME; settings: human, 0.5 h; method in brief: as §1
[6] = Stability assessed as chymotrypsin (unknown origin)-mediated compound degradation incubated for 5 hrs at 37 degC by HPLC and ESI-MS method; format: ADME; settings: human
Method in brief: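 Each peptide incubated on its own with chymotrypsin at 37 °C. Digestion followed over time by HPLC, with ESI-MS used to check the intact peptide and its fragments. Extended sampling at 20 h and 40 h was also done.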

[7] = Stability assessed as chymotrypsin (unknown origin)-mediated compound degradation incubated for 20 hrs at 37 degC by HPLC and ESI-MS method; format: ADME; settings: human; method in brief: as §1

IC50 [1]	IC50 [2]	Structure (SMILES)	further results
> 20000 nM	> 20000 nM	CC[C@@H](C)[C@H]1NC(=O)[C@@H](CC(N)=O)NC(=O)[C@@H](N)CCC(=O)NCC[C@H](C(N)=O)NC(=O)[C@@H](Cc2c[nH]c3ccccc23)NC(=O)[C@H]2C[C@@H](n3cc(CCc4ccccc4)nn3)CN2C1=O	–
3900 nM	5700 nM	CC[C@@H](C)[C@H]1NC(=O)[C@@H](CC(N)=O)NC(=O)[C@@H](N)CC(=O)NCCC[C@H](C(N)=O)NC(=O)[C@@H](Cc2c[nH]c3ccccc23)NC(=O)[C@H]2C[C@@H](n3cc(CCc4ccccc4)nn3)CN2C1=O	–
96 nM	85 nM	CC[C@@H](C)[C@H]1NC(=O)[C@@H](CC(N)=O)NC(=O)[C@@H](N)CC(=O)NCCCC[C@H](C(N)=O)NC(=O)[C@@H](Cc2c[nH]c3ccccc23)NC(=O)[C@H]2C[C@@H](n3cc(CCc4ccccc4)nn3)CN2C1=O	Stability [3]: Stable; Stability ([4]; 5 h): Stable; Stability [5]: Stable; Stability [6]: Stable; Stability [7]: Stable
400 nM	500 nM	CC[C@@H](C)[C@H]1NC(=O)[C@@H](CC(N)=O)NC(=O)[C@@H](N)CC(=O)NCC[C@H](C(N)=O)NC(=O)[C@@H](Cc2c[nH]c3ccccc23)NC(=O)[C@H]2C[C@@H](n3cc(CCc4ccccc4)nn3)CN2C1=O	–
269 nM	138 nM	CC[C@@H](C)[C@@H](N)C(=O)N[C@H]1CCC(=O)NCCCC[C@H](C(N)=O)NC(=O)[C@@H](Cc2c[nH]c3ccccc23)NC(=O)[C@H]2C[C@@H](n3cc(CCc4ccccc4)nn3)CN2C(=O)[C@@H]([C@H](C)CC)NC(=O)[C@@H](CC(N)=O)NC1=O	–
–	–	CC[C@@H](C)[C@@H](NC(=O)[C@@H](CC(N)=O)NC(=O)[C@@H](N)CC(=O)O)C(=O)N1C[C@H](n2cc(CCc3ccccc3)nn2)C[C@@H]1C(=O)N[C@H](Cc1c[nH]c2ccccc12)C(=O)N[C@H](CCCCN)C(N)=O	metabolised at 5 h ([4]; trypsin, read-out: Drug degradation): 60%; Drug degradation [5]: 100%; Drug degradation [6]: 60%
> 40000 nM	> 40000 nM	CC[C@@H](C)[C@H]1NC(=O)[C@@H](CC(N)=O)NC(=O)[C@@H](N)CCC(=O)NCCCC[C@H](C(N)=O)NC(=O)[C@@H](Cc2c[nH]c3ccccc23)NC(=O)[C@H]2C[C@@H](n3cc(CCc4ccccc4)nn3)CN2C1=O	–
